Measured values: ChEMBL document CHEMBL2069283, “C-N bond formation under Cu-catalysis: synthesis and in vitro evaluation of N-aryl substituted thieno[2,3-d]pyrimidin-4(3H)-ones against chorismate mutase” (Bioorg Med Chem, 2012)

Columns and labels:
[1] = target: T1, Intracellular chorismate mutase (Mycobacterium tuberculosis) (UniProt P9WIC1); assay: Inhibition of Mycobacterium tuberculosis chorismate mutase at 50 uM using chorismate substrate by spectrophotometry
T1 sequence (whole entry): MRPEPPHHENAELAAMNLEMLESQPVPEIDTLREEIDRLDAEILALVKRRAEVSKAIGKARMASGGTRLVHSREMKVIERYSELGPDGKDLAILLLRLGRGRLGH
Summary of the method: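 His-tagged MtCM expressed in E. coli BL21(DE3) and purified by Ni-NTA. Started with 180 pmol enzyme, 5 min at 37 °C, stopped with 1 N HCl. Prephenate formation read at A274 against no-enzyme blanks. % inhibition = 100 − residual activity.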

[2] = target: T2, Intracellular chorismate mutase (Mycobacterium tuberculosis, UniProt P9WIC1); assay: Inhibition of Mycobacterium tuberculosis chorismate mutase using chorismate substrate in dose response study by spectrophotometry
T2 sequence (P9WIC1 whole entry): T1 sequence (whole entry)

## CC(C)(C)OC(=O)N1CCc2c(sc3ncn(-c4ccccc4)c(=O)c23)C1
[1]
  inhibition: 37.2%

## Cc1csc2ncn(-c3ccc(F)cc3)c(=O)c12
[1]
  inhibition: 17.7%

## O=c1c2c3c(sc2ncn1-c1ccc(F)cc1)CCCCC3
[1]
  inhibition: 14.6%

## O=C(c1ccccc1I)N1CCc2c(sc3ncn(-c4ccccc4)c(=O)c23)C1
[1]
  inhibition: 12.6%

## CC(C)(C)OC(=O)N1CCc2c(sc3ncn(-c4cccc(C=O)c4)c(=O)c23)C1
[2]
  IC50: 23.9 µM
[1]
  inhibition: 49.9%

## O=c1c2c3c(sc2ncn1-c1cccc(Cl)c1)CCCC3
[1]
  inhibition: 42.5%

## COc1cc(CCNc2c([N+](=O)[O-])cc(C(=O)O)cc2S(N)(=O)=O)cc(OC)c1
[2]
  IC50: < 10 µM

## COc1cccc(-n2cnc3sc4c(c3c2=O)CCCC4)c1
[2]
  IC50: 19.8 µM
[1]
  inhibition: 47%

## O=c1c2c3c(sc2ncn1-c1ccccc1)CCCC3
[1]
  inhibition: 35.6%

## O=c1c2c3c(sc2ncn1-c1ccccc1)CNCC3
[1]
  inhibition: 36.2%

## O=c1c2c3c(sc2ncn1-c1ccc(F)cc1)CCCC3
[1]
  inhibition: 12.8%

## O=c1c2c3c(sc2ncn1-c1ccc2ccccc2c1)CCCC3
[1]
  inhibition: 33%

## O=c1c2c3c(sc2ncn1-c1ccccc1)CCCCC3
[1]
  inhibition: 13%

## O=Cc1cccc(-n2cnc3sc4c(c3c2=O)CCCC4)c1
[1]
  inhibition: 45.3%
